Measured values as given in ChEMBL document CHEMBL3232762, “Synthesis and biological evaluation of a novel sigma-1 receptor antagonist based on 3,4-dihydro-2(1H)-quinolinone scaffold as a potential analgesic” (Eur J Med Chem, 2014).
Active and inactive are the calls of the source. The rule behind the calls is not given here.

Tests used:
[1] = target: Sigma non-opioid intracellular receptor 1 (Cavia porcellus, UniProt Q60492); experiment: Displacement of [3H]-(+)-pentazocine from sigma 1 receptor in Dunkin Hartley guinea pig membrane after 180 mins by liquid scintillation counting analysis; assay type: cell membranes
[2] = Displacement of [3H]-DTG from sigma 2 receptor in Dunkin Hartley guinea pig membrane after 120 mins by liquid scintillation counting analysis […]; assay type: cell membranes, Cavia porcellus
Cavia porcellus = species: Cavia porcellus; experiment: Selectivity ratio of Ki for sigma 2 receptor in Dunkin Hartley guinea pig membrane to Ki for sigma 1 receptor in Dunkin Hartley guinea pig membrane; assay type: cell membranes
Mus musculus [3] = experiment: Antinociceptive activity against formalin-induced pain in Kunming mouse assessed as reduction in mean licking and biting time at 80 mg/kg, ip administered 15 mins before fomalin injection measured during first phase of 0 to 5 mins after formalin challenge; assay type: functional; details: route intraperitoneal
Mus musculus [4] = experiment: Antinociceptive activity in Kunming mouse assessed as reduction in formalin-induced pain behaviour at 160 mg/kg, ip administered 15 mins before fomalin injection measured during second phase of 15 to 45 mins after formalin challenge; assay type: functional
Summary of the method: (§1)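 Kunming mice (20 ± 2.0 g), 10–12 per group, dosed i.p. in 30% PEG 400 (10 mL/kg) 15 min before intraplantar formalin. Paw licking/biting time was scored in phase I (0–5 min) and phase II (15–45 min). Antinociception (%) = (vehicle licking time − drug licking time)/vehicle licking time × 100. Two-way ANOVA with Newman-Keuls test.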

Mus musculus [5] = experiment: Antinociceptive activity in Kunming mouse assessed as reduction in formalin-induced pain behaviour at 80 mg/kg, ip administered 15 mins before fomalin injection measured during first phase of 0 to 5 mins after formalin challenge; assay type: functional; summary of the method: as §1
Mus musculus [6] = experiment: Antinociceptive activity in Kunming mouse assessed as reduction in formalin-induced pain behaviour at 40 mg/kg, ip administered 15 mins before fomalin injection measured during second phase of 15 to 45 mins after formalin challenge; assay type: functional; summary of the method: as §1
[7] = target: Sigma non-opioid intracellular receptor 1 (Cavia porcellus) (UniProt Q60492); experiment: Ratio of Ki for sigma 1 receptor in Dunkin Hartley guinea pig membrane in absence of phenytoin to Ki for sigma 1 receptor in Dunkin Hartley guinea pig membrane in presence of phenytoin; assay type: cell membranes
Mus musculus [8] = experiment: Antinociceptive activity against formalin-induced pain in Kunming mouse assessed as reduction in mean licking and biting time at 80 mg/kg, ip administered 15 mins before fomalin injection measured during second phase of 15 to 45 mins after formalin challenge; assay type: functional; details: route intraperitoneal
Mus musculus [9] = experiment: Antinociceptive activity in Kunming mouse assessed as reduction in formalin-induced pain behaviour at 80 mg/kg, ip administered 15 mins before fomalin injection measured during second phase of 15 to 45 mins after formalin challenge; assay type: functional; summary of the method: as §1
Mus musculus [10] = experiment: Antinociceptive activity in Kunming mouse assessed as reduction in formalin-induced pain behaviour at 40 mg/kg, ip administered 15 mins before fomalin injection measured during first phase of 0 to 5 mins after formalin challenge; assay type: functional; summary of the method: as §1
Mus musculus [11] = experiment: Antinociceptive activity in Kunming mouse assessed as reduction in formalin-induced pain behaviour at 160 mg/kg, ip administered 15 mins before fomalin injection measured during first phase of 0 to 5 mins after formalin challenge; assay type: functional; summary of the method: as §1
[12] = target: Sigma non-opioid intracellular receptor 1 (Homo sapiens, UniProt Q99720); experiment: Binding affinity to sigma 1 receptor (unknown origin)
Mus musculus [13] = experiment: Antinociceptive activity in ip dosed Kunming mouse assessed as reduction in formalin-induced pain behaviour administered 15 mins before fomalin injection measured during second phase of 15 to 45 mins after formalin challenge; assay type: functional; summary of the method: as §1
Mus musculus [14] = experiment: Antinociceptive activity in ip dosed Kunming mouse assessed as reduction in formalin-induced pain behaviour administered 15 mins before fomalin injection measured during first phase of 0 to 5 mins after formalin challenge; assay type: functional; summary of the method: as §1

Chain of Sigma non-opioid intracellular receptor 1 (Cavia porcellus, UniProt Q60492) (Q60492 whole entry): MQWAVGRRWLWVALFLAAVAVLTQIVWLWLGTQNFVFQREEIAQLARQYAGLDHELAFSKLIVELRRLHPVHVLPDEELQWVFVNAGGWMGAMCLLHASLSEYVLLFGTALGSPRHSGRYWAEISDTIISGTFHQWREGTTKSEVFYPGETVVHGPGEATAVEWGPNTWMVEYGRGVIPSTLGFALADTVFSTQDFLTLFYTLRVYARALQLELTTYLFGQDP
Chain of Sigma non-opioid intracellular receptor 1 (Cavia porcellus) (Q60492 whole entry): as above
Chain of Sigma non-opioid intracellular receptor 1 (Homo sapiens, UniProt Q99720) (Q99720 whole entry): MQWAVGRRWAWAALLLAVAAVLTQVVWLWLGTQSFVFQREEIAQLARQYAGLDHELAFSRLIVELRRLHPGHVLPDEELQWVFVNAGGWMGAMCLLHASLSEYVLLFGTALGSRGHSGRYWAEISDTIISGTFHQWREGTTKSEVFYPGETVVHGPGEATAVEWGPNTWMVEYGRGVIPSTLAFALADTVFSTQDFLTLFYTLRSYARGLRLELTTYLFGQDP

O=C1CCc2ccc(OCCCCCCN3CCOCC3)cc2N1Cc1ccccc1
Ki [1]: 682 nM | Ki [2]: 2000 nM

O=C1CCc2cc(OCCCN3CCOCC3)ccc2N1CCc1ccccc1
Ki [1]: 40.2 nM | Ratio Ki (Cavia porcellus): 2.4 | Ki [2]: 98.1 nM

CN(C)CCCOc1ccc2c(c1)N(Cc1ccccc1)C(=O)CC2
Ki [1]: 83.2 nM | Ratio Ki (Cavia porcellus): 2.4 | Ki [2]: 205 nM

O=C1CCc2ccc(OCCN3CCOCC3)cc2N1Cc1ccccc1
Ki [1]: > 2000 nM | Ki [2]: > 2000 nM

CC1CCN(CCCOc2ccc3c(c2)NC(=O)CC3)CC1
Ki [1]: 66.7 nM | Ratio Ki (Cavia porcellus): 6.1 | Ki [2]: 409 nM

O=C1CCc2ccc(OCCCN3CCCCC3)cc2N1Cc1ccccc1
Ki [1]: 1.84 nM | Ratio Ki (Cavia porcellus): 360 | Ki [2]: 662 nM

O=C(CCCN1CCC(O)(c2ccc(Cl)cc2)CC1)c1ccc(F)cc1 [HALOPERIDOL]
Ki [2]: 36.4 nM

O=C1CCN(CCCOc2ccc3c(c2)N(Cc2ccccc2)C(=O)CC3)CC1
Ki [1]: 98.2 nM | Ratio Ki (Cavia porcellus): 18.3 | Ki [2]: 1800 nM

O=C1CCc2cc(OCCCN3CCOCC3)ccc2N1Cc1ccccc1
Ki [1]: 792 nM | Ratio Ki (Cavia porcellus): 1.4 | Ki [2]: 1120 nM

CN1C(=O)CCc2ccc(OCCCN3CCCCC3)cc21
Ki [1]: 34.3 nM | Ratio Ki (Cavia porcellus): 10.4 | Ki [2]: 357 nM

CCN(CC)CCCOc1ccc2c(c1)N(Cc1ccccc1)C(=O)CC2
Ki [1]: 39.4 nM | Ratio Ki (Cavia porcellus): 2.5 | Ki [2]: 97.2 nM

CN1CCN(CCCOc2ccc3c(c2)N(Cc2ccccc2)C(=O)CC3)CC1
Ki [1]: 4.3 nM | Ratio Ki (Cavia porcellus): 37.4 | Ki [2]: 161 nM

CC1CCN(CCCOc2ccc3c(c2)N(Cc2ccc(F)cc2)C(=O)CC3)CC1
Ki [1]: 0.77 nM | Time (Mus musculus [3]): 34.82 s | Ratio Ki (Cavia porcellus): 1250 | inhibition (Mus musculus [4]): Active | inhibition (Mus musculus [5]): Active | inhibition (Mus musculus [6]): Active | Ratio Ki [7]: 0.91 | Ki [2]: 960 nM | Time (Mus musculus [8]): 89.75 s | inhibition (Mus musculus [9]): Active | inhibition (Mus musculus [10]): Active | inhibition (Mus musculus [11]): Active

Cc1ccc(CN2C(=O)CCc3ccc(OCCCN4CCCCC4)cc32)cc1
Ki [1]: 1.69 nM | Ratio Ki (Cavia porcellus): 488 | Ki [2]: 825 nM

Cc1ccc(CN2C(=O)CCc3ccc(OCCCN4CCC(C)CC4)cc32)cc1
Ki [1]: 1.49 nM | Ratio Ki (Cavia porcellus): 507 | Ki [2]: 755 nM

O=C1CCc2cc(OCCN3CCOCC3)ccc2N1Cc1ccccc1
Ki [1]: > 2000 nM | Ki [2]: > 2000 nM

O=C1CCc2cc(OCCCCCN3CCOCC3)ccc2N1Cc1ccccc1
Ki [1]: 70.7 nM | Ratio Ki (Cavia porcellus): 6.1 | Ki [2]: 430 nM

Cc1ccccc1NC(=N)Nc1ccccc1C [DITOLYLGUANIDINE]
Ki [2]: 49.2 nM

O=C1CCc2cc(OCCCCCCN3CCOCC3)ccc2N1Cc1ccccc1
Ki [1]: 852 nM | Ki [2]: > 2000 nM

O=C1CCc2ccc(OCCCN3CCCCC3)cc2N1
Ki [1]: 89.1 nM | Ratio Ki (Cavia porcellus): 3.2 | Ki [2]: 288 nM

CC1CCN(CCCOc2ccc3c(c2)N(Cc2ccccc2)C(=O)CC3)CC1
Ki [1]: 1.1 nM | Ratio Ki (Cavia porcellus): 290 | Ki [2]: 319 nM

O=C1CCc2ccc(OCCCN3CCOCC3)cc2N1CCc1ccccc1
Ki [1]: 21.6 nM | Ratio Ki (Cavia porcellus): 4.6 | Ki [2]: 100 nM

O=C1CCc2ccc(OCCCCN3CCOCC3)cc2N1Cc1ccccc1
Ki [1]: 60.2 nM | Ratio Ki (Cavia porcellus): 8.8 | Ki [2]: 530 nM

O=C1CCc2ccc(OCCCCN3CCOCC3)cc2N1CCc1ccccc1
Ki [1]: 44.8 nM | Ratio Ki (Cavia porcellus): 26.8 | Ki [2]: 1200 nM

CC1CCN(CCCOc2ccc3c(c2)N(C)C(=O)CC3)CC1
Ki [1]: 40.2 nM | Ratio Ki (Cavia porcellus): 7.7 | Ki [2]: 311 nM

O=C1CCc2ccc(OCCCCCN3CCOCC3)cc2N1Cc1ccccc1
Ki [1]: 88.4 nM | Ratio Ki (Cavia porcellus): 20.4 | Ki [2]: 1810 nM

O=C1CCc2ccc(OCCCN3CCCC3)cc2N1Cc1ccccc1
Ki [1]: 23.8 nM | Ratio Ki (Cavia porcellus): 23.1 | Ki [2]: 550 nM

O=C1CCc2ccc(OCCCN3CCOCC3)cc2N1Cc1ccccc1
Ki [1]: 14.8 nM | Ratio Ki (Cavia porcellus): 31.8 | Ki [2]: 471 nM

O=C1CCc2cc(OCCCCN3CCOCC3)ccc2N1Cc1ccccc1
Ki [1]: 22.2 nM | Ratio Ki (Cavia porcellus): 11.7 | Ki [2]: 260 nM

Cc1cc(OCCN2CCOCC2)nn1-c1ccc2ccccc2c1
Ki [1]: 10.5 nM | Time (Mus musculus [3]): 8.63 s | Ratio Ki (Cavia porcellus): > 190 | Ki [2]: > 2000 nM | Time (Mus musculus [8]): 27.34 s

COc1cccc2c1CCC(=O)N2CCCN1CCN(c2cccc(Cl)c2)CC1
IC50 [12]: 47 nM

O=C1CCc2ccc(OCCCN3CCCCC3)cc2N1Cc1ccc(F)cc1
Ki [1]: 1.22 nM | Time (Mus musculus [3]): 12.08 s | Ratio Ki (Cavia porcellus): 1070 | inhibition in vivo at 160 mg/kg (Mus musculus [4]; route intraperitoneal): 98.2% | ED50 (Mus musculus [13]): 50.5 mg/kg | inhibition (Mus musculus [13]): Dose-dependent effect | inhibition in vivo at 80 mg/kg (Mus musculus [5]; route intraperitoneal): 84.8% | inhibition in vivo at 40 mg/kg (Mus musculus [6]; route intraperitoneal): 30.5% | Ratio Ki [7]: 0.86 | Ki [2]: 1300 nM | ED50 (Mus musculus [14]): 49.4 mg/kg | inhibition (Mus musculus [14]): Dose-dependent effect | Time (Mus musculus [8]): 36.13 s | inhibition in vivo at 80 mg/kg (Mus musculus [9]; route intraperitoneal): 87.7% | inhibition in vivo at 40 mg/kg (Mus musculus [10]; route intraperitoneal): 33.4% | inhibition in vivo at 160 mg/kg (Mus musculus [11]; route intraperitoneal): 97.6%

O=C1CCc2cc(OCCCCN3CCOCC3)ccc2N1CCc1ccccc1
Ki [1]: 195 nM | Ki [2]: > 2000 nM

O=C1CCc2ccc(OCCCN3CCN(c4ccccc4)CC3)cc2N1Cc1ccccc1
Ki [1]: 341 nM | Ki [2]: > 2000 nM
